Laboratory results taken from ChEMBL document CHEMBL2046305, “Discovery of selective menaquinone biosynthesis inhibitors against Mycobacterium tuberculosis” (J Med Chem, 2012).
pIC50: −log10 of the molar value. Values after ≈ are worked out from the molar mass of the structure shown. Active and inactive are the calls of the source. The rule behind the calls is not given here.

Tests used:
[1] = tested on: Staphylococcus aureus; assay: Inhibition of Staphylococcus aureus MenA using [3H]farnesyl and DHNA as substrate at 100 uM after 2 hrs
Summary of the method: (§1)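 Membrane fraction from mid-log cultures in 7H9/OADC, washed in saline, sonicated in MOPS pH 8/sucrose/MgCl2/2-mercaptoethanol buffer, spun 15,000 g then 200,000 g; the fraction was the enzyme source. DHNA (500 μM stock), MgCl2, 0.1% CHAPS, Tris pH 8, farnesyl diphosphate (200 μM stock) and inhibitor, 2 h at 37 °C. Quenched with 0.1 M AcOH/MeOH, extracted with hexanes, DMMK measured.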

[2] = tested on: Mycobacterium tuberculosis; assay: Inhibition of Mycobacterium tuberculosis MenA using [3H]farnesyl and DHNA as substrate at 100 uM after 2 hrs; summary of the method: as §1
[3] = Inhibition of Mycobacterium tuberculosis MenA using [3H]farnesyl and DHNA as substrate after 2 hrs; summary of the method: as §1
[4] = tested on: Staphylococcus aureus; assay: Antibacterial activity against Staphylococcus aureus Seattle 1945 ATCC 25923 by agar plate diffusion method; format: functional
[5] = tested on: Mycobacterium tuberculosis; assay: Antibacterial activity against Mycobacterium tuberculosis H37Rv ATCC 27294 by microplate alamar blue assay; format: functional
Summary of the method: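 Colorimetric microplate assay run under aerobic conditions; growth scored by the colour change of resazurin. Compounds showing at least 90% inhibition in a preliminary screen were retested at lower concentrations to give the MIC.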

[6] = tested on: Mycobacterium tuberculosis; assay: Antibacterial activity against non-replicating Mycobacterium tuberculosis H37Rv ATCC 27294 by low oxygen recovery assay; format: functional
[7] = tested on: Escherichia coli; assay: Growth inhibition of Escherichia coli Seattle ATCC 25922 at 5 to 10 ug/ml by microplate alamar blue assay; format: functional, organism-based
[8] = tested on: Escherichia coli; assay: Growth inhibition of Escherichia coli Seattle ATCC 25922 at 5 to 10 ug/ml by microplate alamar blue assay in presence of 50 uM VK2; format: functional, organism-based
Summary of the method: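 E. coli grown with inhibitor under anaerobic conditions; rescue tested by supplementing with menaquinone (VK2, 50 μM).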

In the case of `CCCCCCC[C@@H](OC(N)=O)c1cccc(CN2CCC(COc3cccc(C(=O)c4ccc(Cl)cc4)c3)CC2)c1`, the inhibition [1] was “inactive”, the inhibition [2] was “Active” and the pIC50 [3] was 4.82. For the same molecule, the MIC [4] was > 60 µg/mL, the MIC [5] was 12.5 µg/mL (≈ 21.1 µM) and the MIC [6] was 4.93 µg/mL (≈ 8.34 µM). For the same molecule, the “growth inhibition (GI)” value [7] was “Active” and the “growth inhibition (GI)” value [8] was “inactive”.
In the case of `CCCC[C@@H](O)CN1CCC(COc2cccc(C(=O)c3ccc(Cl)cc3)c2)CC1`, the inhibition [1] was “inactive”, the inhibition [2] was “Active” and the pIC50 [3] was 4.77. The MIC [4] was > 60 µg/mL, the MIC [5] was 6.2 µg/mL (≈ 14.4 µM) and the MIC [6] was 4.91 µg/mL (≈ 11.4 µM). For the same molecule, the “growth inhibition (GI)” value [7] was “Active” and the “growth inhibition (GI)” value [8] was “inactive”.
In the case of `COc1ccc(CCN[C@@H](CO)c2cccc(COc3cccc(C(=O)c4ccc(Cl)cc4)c3)c2)cc1`, the inhibition [1] was “inactive”, the inhibition [2] was “Active” and the pIC50 [3] was 4.85. For the same molecule, the MIC [4] was > 60 µg/mL, the MIC [5] was 12.5 µg/mL (≈ 24.2 µM) and the MIC [6] was 3 µg/mL (≈ 5.81 µM). For the same molecule, the “growth inhibition (GI)” value [7] was “Active” and the “growth inhibition (GI)” value [8] was “inactive”.
In the case of `CCCCCC[C@@H](CN1CCC(COc2ccc(/C(=N\OC)c3ccc(Cl)cc3)c(Cl)c2)CC1)OC(N)=O`, the inhibition [1] was “inactive”, the inhibition [2] was “Active” and the pIC50 [3] was 5.82. The MIC [4] was > 60 µg/mL, the MIC [5] was 1.5 µg/mL (≈ 2.66 µM) and the MIC [6] was 1.4 µg/mL (≈ 2.48 µM). The “growth inhibition (GI)” value [7] was “Active” and the “growth inhibition (GI)” value [8] was “inactive”.
In the case of `CCCCCCC[C@@H](O)c1cccc(CN2CCC(COc3ccc(/C(=N\OC)c4ccc(Cl)cc4)c(Cl)c3)CC2)c1`, the inhibition [1] was “inactive”, the inhibition [2] was “Active” and the pIC50 [3] was 4.82. The MIC [4] was > 60 µg/mL, the MIC [5] was 12.5 µg/mL (≈ 20.4 µM) and the MIC [6] was 5.54 µg/mL (≈ 9.06 µM). The “growth inhibition (GI)” value [7] was “Active” and the “growth inhibition (GI)” value [8] was “inactive”.
For `CCCCCCC[C@@H](O)c1cccc(CN2CCC(COc3cccc(C(=O)c4ccc(Cl)cc4)c3)CC2)c1`, the inhibition [1] was “inactive”, the inhibition [2] was “Active” and the pIC50 [3] was 4.70. The MIC [4] was > 60 µg/mL, the MIC [5] was 12.5 µg/mL (≈ 22.8 µM) and the MIC [6] was 1.46 µg/mL (≈ 2.66 µM). The “growth inhibition (GI)” value [7] was “Active” and the “growth inhibition (GI)” value [8] was “inactive”.
With `CCCCCC[C@H](O)CN1CCC(COc2cccc(C(=O)c3ccc(Cl)cc3)c2)CC1` the inhibition [1] was “inactive”, the inhibition [2] was “Active” and the pIC50 [3] was 4.80. For the same molecule, the MIC [4] was > 60 µg/mL, the MIC [5] was 12.5 µg/mL (≈ 27.3 µM) and the MIC [6] was 4.91 µg/mL (≈ 10.7 µM). The “growth inhibition (GI)” value [7] was “Active” and the “growth inhibition (GI)” value [8] was “inactive”.
With `NNC(=O)c1ccncc1` [ISONIAZID] the MIC [5] was 0.03 µg/mL (≈ 0.219 µM) and the MIC [6] was > 128 µg/mL.
For `CCCCCC[C@@H](O)CN1CCC(COc2cccc(C(=O)c3ccc(Cl)cc3)c2)CC1`, the inhibition [1] was “inactive”, the inhibition [2] was “Active” and the pIC50 [3] was 5.05. For the same molecule, the MIC [4] was > 60 µg/mL, the MIC [5] was 6.2 µg/mL (≈ 13.5 µM) and the MIC [6] was 5.59 µg/mL (≈ 12.2 µM). For the same molecule, the “growth inhibition (GI)” value [7] was “Active” and the “growth inhibition (GI)” value [8] was “inactive”.
For `CCCCCC[C@@H](O)CN1CCC(COc2ccc(C(=O)c3ccc(Cl)cc3)c(Cl)c2)CC1`, the inhibition [1] was “inactive”, the inhibition [2] was “Active” and the pIC50 [3] was 5.02. For the same molecule, the MIC [4] was > 60 µg/mL, the MIC [5] was 6.25 µg/mL (≈ 12.7 µM) and the MIC [6] was 5.2 µg/mL (≈ 10.6 µM). For the same molecule, the “growth inhibition (GI)” value [7] was “Active” and the “growth inhibition (GI)” value [8] was “inactive”.
In the case of `COc1ccc(CCN[C@H](CO)c2cccc(COc3cccc(C(=O)c4ccc(Cl)cc4)c3)c2)cc1`, the inhibition [1] was “inactive”, the inhibition [2] was “Active” and the pIC50 [3] was 4.77. The MIC [4] was > 60 µg/mL, the MIC [5] was 12.5 µg/mL (≈ 24.2 µM) and the MIC [6] was 3 µg/mL (≈ 5.81 µM). The “growth inhibition (GI)” value [7] was “Active” and the “growth inhibition (GI)” value [8] was “inactive”.
For `CCCC[C@H](O)CN1CCC(COc2ccc(C(=O)c3ccc(Cl)cc3)c(Cl)c2)CC1`, the inhibition [1] was “inactive”, the inhibition [2] was “Active” and the pIC50 [3] was 5.35. For the same molecule, the MIC [4] was > 60 µg/mL, the MIC [5] was 1.5 µg/mL (≈ 3.23 µM) and the MIC [6] was 1.43 µg/mL (≈ 3.08 µM). For the same molecule, the “growth inhibition (GI)” value [7] was “Active” and the “growth inhibition (GI)” value [8] was “inactive”.
In the case of `CCCCCCC[C@@H](O)c1cccc(CN2CCC(COc3cccc(/C(=N\OC)c4ccc(Cl)cc4)c3)CC2)c1`, the inhibition [1] was “inactive”, the inhibition [2] was “Active” and the pIC50 [3] was 4.82. For the same molecule, the MIC [4] was > 60 µg/mL, the MIC [5] was 6.25 µg/mL (≈ 10.8 µM) and the MIC [6] was 1.43 µg/mL (≈ 2.48 µM). The “growth inhibition (GI)” value [7] was “Active” and the “growth inhibition (GI)” value [8] was “inactive”.
In the case of `CCCC[C@H](O)CN1CCC(COc2cccc(C(=O)c3ccc(Cl)cc3)c2)CC1`, the inhibition [1] was “inactive”, the inhibition [2] was “Active” and the pIC50 [3] was 5.12. For the same molecule, the MIC [4] was > 60 µg/mL, the MIC [5] was 12.5 µg/mL (≈ 29.1 µM) and the MIC [6] was 5.59 µg/mL (≈ 13 µM). For the same molecule, the “growth inhibition (GI)” value [7] was “Active” and the “growth inhibition (GI)” value [8] was “inactive”.
For `CCCCCCC[C@@H](O)c1cccc(CN2CCC(COc3ccc(C(=O)c4ccc(Cl)cc4)c(Cl)c3)CC2)c1`, the inhibition [1] was “inactive”, the inhibition [2] was “Active” and the pIC50 [3] was 4.82. The MIC [4] was > 60 µg/mL, the MIC [5] was 12.5 µg/mL (≈ 21.5 µM) and the MIC [6] was 1.46 µg/mL (≈ 2.51 µM). The “growth inhibition (GI)” value [7] was “Active” and the “growth inhibition (GI)” value [8] was “inactive”.
With `CCCCC(CN1CCC(COc2ccc(C(=O)c3ccc(Cl)cc3)c(Cl)c2)CC1)OC(N)=O` (racemic) the inhibition [1] was “inactive”, the inhibition [2] was “Active” and the pIC50 [3] was 5.12. For the same molecule, the MIC [4] was > 60 µg/mL, the MIC [5] was 3.25 µg/mL (≈ 6.4 µM) and the MIC [6] was 2.83 µg/mL (≈ 5.58 µM). For the same molecule, the “growth inhibition (GI)” value [7] was “Active” and the “growth inhibition (GI)” value [8] was “inactive”.
In the case of `CCCCCCC[C@H](OC(N)=O)c1cccc(CN2CCC(COc3cccc(C(=O)c4ccc(Cl)cc4)c3)CC2)c1`, the inhibition [1] was “inactive”, the inhibition [2] was “Active” and the pIC50 [3] was 4.70. The MIC [4] was > 60 µg/mL, the MIC [5] was 12.5 µg/mL (≈ 21.1 µM) and the MIC [6] was 4.93 µg/mL (≈ 8.34 µM). For the same molecule, the “growth inhibition (GI)” value [7] was “Active” and the “growth inhibition (GI)” value [8] was “inactive”.
In the case of `CCCCCCC[C@H](OC(N)=O)c1cccc(CN2CCC(COc3ccc(C(=O)c4ccc(Cl)cc4)c(Cl)c3)CC2)c1`, the inhibition [1] was “inactive”, the inhibition [2] was “Active” and the pIC50 [3] was 4.70. For the same molecule, the MIC [4] was > 60 µg/mL, the MIC [5] was 12.5 µg/mL (≈ 20 µM) and the MIC [6] was 2.93 µg/mL (≈ 4.68 µM). The “growth inhibition (GI)” value [7] was “Active” and the “growth inhibition (GI)” value [8] was “inactive”.
For `CCCCCC[C@@H](CN1CCC(COc2cccc(C(=O)c3ccc(Cl)cc3)c2)CC1)OC(N)=O`, the inhibition [1] was “inactive”, the inhibition [2] was “Active” and the pIC50 [3] was 5.05. For the same molecule, the MIC [4] was > 60 µg/mL, the MIC [5] was 12.5 µg/mL (≈ 24.9 µM) and the MIC [6] was 2.94 µg/mL (≈ 5.87 µM). The “growth inhibition (GI)” value [7] was “Active” and the “growth inhibition (GI)” value [8] was “inactive”.
For `CCCCCCC[C@H](O)c1cccc(CN2CCC(COc3ccc(C(=O)c4ccc(Cl)cc4)c(Cl)c3)CC2)c1`, the inhibition [1] was “inactive”, the inhibition [2] was “Active” and the pIC50 [3] was 4.82. For the same molecule, the MIC [4] was > 60 µg/mL, the MIC [5] was 12.5 µg/mL (≈ 21.5 µM) and the MIC [6] was 1.88 µg/mL (≈ 3.23 µM). The “growth inhibition (GI)” value [7] was “Active” and the “growth inhibition (GI)” value [8] was “inactive”.
For `CCCC[C@@H](O)CN1CCC(COc2ccc(C(=O)c3ccc(Cl)cc3)c(Cl)c2)CC1`, the inhibition [1] was “inactive”, the inhibition [2] was “Active” and the pIC50 [3] was 5.12. The MIC [4] was > 60 µg/mL, the MIC [5] was 6.25 µg/mL (≈ 13.5 µM) and the MIC [6] was 2.85 µg/mL (≈ 6.14 µM). The “growth inhibition (GI)” value [7] was “Active” and the “growth inhibition (GI)” value [8] was “inactive”.
`CO[C@H]1/C=C/O[C@@]2(C)Oc3c(C)c(O)c4c(O)c(c(/C=N/N5CCN(C)CC5)c(O)c4c3C2=O)NC(=O)/C(C)=C\C=C\[C@H](C)[C@H](O)[C@@H](C)[C@@H](O)[C@@H](C)[C@H](OC(C)=O)[C@@H]1C` [RIFAMPIN] gave an MIC [5] of 0.07 µg/mL (≈ 0.0851 µM).
In the case of `CCCCCCC[C@H](O)c1cccc(CN2CCC(COc3cccc(C(=O)c4ccc(Cl)cc4)c3)CC2)c1`, the inhibition [1] was “inactive”, the inhibition [2] was “Active” and the pIC50 [3] was 4.60. The MIC [4] was > 60 µg/mL, the MIC [5] was 12.5 µg/mL (≈ 22.8 µM) and the MIC [6] was 1.88 µg/mL (≈ 3.43 µM). The “growth inhibition (GI)” value [7] was “Active” and the “growth inhibition (GI)” value [8] was “inactive”.
